Experimental data reported in ChEMBL document CHEMBL1157144, “Novel 16-membered macrolides modified at C-12 and C-13 positions of midecamycin A1 and miokamycin. Part 1: Synthesis and evaluation of 12,13-carbamate and 12-arylalkylamino-13-hydroxy analogues” (2008).
≈ marks a conversion by molar mass, not a printed value.

How the values were obtained:
Assay type in all cases: functional
[1] = tested on: Staphylococcus aureus; assay: Antibacterial activity against standard Staphylococcus aureus after 20 hrs by agar dilution method
Procedure, shortened: (§1)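 Agar dilution MIC. The inoculum came from a seed culture in Sensitivity test broth. A 5 µl portion of a cell suspension of about 10^6 CFU/ml was inoculated onto Sensitivity disk agar supplemented with 5% horse blood. Plates were incubated at 37 °C for 20 h, then MIC was read.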

[2] = tested on: Staphylococcus aureus; assay: Antibacterial activity against susceptible Staphylococcus aureus after 20 hrs by agar dilution method; procedure, shortened: as §1
[3] = tested on: Staphylococcus aureus; assay: Antibacterial activity against ermA-constitutive resistant Staphylococcus aureus after 20 hrs by agar dilution method; procedure, shortened: as §1
[4] = tested on: Staphylococcus aureus; assay: Antibacterial activity against ermB-inducible resistant Staphylococcus aureus after 20 hrs by agar dilution method; procedure, shortened: as §1
[5] = tested on: Staphylococcus aureus; assay: Antibacterial activity against ermC-inducible resistant Staphylococcus aureus after 20 hrs by agar dilution method; procedure, shortened: as §1
[6] = tested on: Streptococcus pneumoniae; assay: Antibacterial activity against susceptible Streptococcus pneumoniae after 20 hrs by agar dilution method
Procedure, shortened: (§2)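 MIC by agar dilution. Strains grown on blood agar plates for seed culture. About 5 µl of a suspension of roughly 10^6 CFU/ml spotted onto Sensitivity disk agar with 5% horse blood. Plates incubated at 37 °C for 20 h, then MIC read.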

[7] = tested on: Streptococcus pneumoniae; assay: Antibacterial activity against ermB-constitutive resistant Streptococcus pneumoniae after 20 hrs by agar dilution method
Procedure, shortened: (§3)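 Agar dilution MIC. Streptococcal strains were pre-cultured on blood agar plates. A 5 µl portion of a cell suspension of about 10^6 CFU/ml was inoculated onto Sensitivity disk agar supplemented with 5% horse blood. Plates were incubated at 37 °C for 20 h, then MIC was read.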

[8] = tested on: Streptococcus pneumoniae; assay: Antibacterial activity against ermB-inducible resistant Streptococcus pneumoniae after 20 hrs by agar dilution method; procedure, shortened: as §3
[9] = tested on: Streptococcus pneumoniae; assay: Antibacterial activity against mefE efflux-resistant Streptococcus pneumoniae after 20 hrs by agar dilution method; procedure, shortened: as §3
[10] = tested on: Streptococcus pyogenes; assay: Antibacterial activity against standard Streptococcus pyogenes after 20 hrs by agar dilution method; procedure, shortened: as §2
[11] = tested on: Streptococcus pyogenes; assay: Antibacterial activity against ermB-constitutive resistant Streptococcus pyogenes after 20 hrs by agar dilution method; procedure, shortened: as §3
[12] = tested on: Streptococcus pyogenes; assay: Antibacterial activity against mefE efflux-resistant Streptococcus pyogenes after 20 hrs by agar dilution method; procedure, shortened: as §3
[13] = tested on: Moraxella catarrhalis; assay: Antibacterial activity against standard Moraxella catarrhalis after 20 hrs by agar dilution method; procedure, shortened: as §2
[14] = tested on: Haemophilus influenzae; assay: Antibacterial activity against standard Haemophilus influenzae after 20 hrs by agar dilution method; procedure, shortened: as §2
[15] = tested on: Haemophilus influenzae; assay: Antibacterial activity against susceptible Haemophilus influenzae after 20 hrs by agar dilution method; procedure, shortened: as §2

CCC(=O)O[C@@H]1CC(=O)O[C@H](C)C[C@H](O)[C@H](N(C)CCCc2cnc3ccccc3c2)/C=C/[C@H](OC(C)=O)[C@H](C)C[C@H](CC=O)[C@H](O[C@@H]2O[C@H](C)[C@@H](O)[C@H](N(C)C)[C@H]2O)[C@H]1OC
MIC [1]: 1.56 µg/mL (≈ 1.79 µM)
MIC [2]: 1.56 µg/mL (≈ 1.79 µM)
MIC [3]: > 100 µg/mL
MIC [4]: 1.56 µg/mL (≈ 1.79 µM)
MIC [5]: 1.56 µg/mL (≈ 1.79 µM)
MIC [6]: 0.2 µg/mL (≈ 0.229 µM)
MIC [7]: > 100 µg/mL
MIC [8]: > 100 µg/mL
MIC [9]: 0.39 µg/mL (≈ 0.447 µM)
MIC [10]: 0.78 µg/mL (≈ 0.894 µM)
MIC [11]: > 100 µg/mL
MIC [12]: 3.13 µg/mL (≈ 3.59 µM)
MIC [13]: 0.2 µg/mL (≈ 0.229 µM)
MIC [14]: 1.56 µg/mL (≈ 1.79 µM)
MIC [15]: 6.25 µg/mL (≈ 7.17 µM)
